Published values from different studies.
Target: Mitogen-activated protein kinase kinase kinase kinase 4 (MAP4K4, Homo sapiens, UniProt O95819)

O=C(NS(=O)(=O)c1ccc(NCC2CCOCC2)c([N+](=O)[O-])c1)c1ccc(N2CCN(Cc3ccc(C(F)(F)F)cc3-c3ccc(Cl)cc3)CC2)cc1Oc1cnc2[nH]ccc2c1 has a remaining binding of 95% (cell-free assay, competition with immobilised ligand; 1 µM).
With N[C@@H]1CCN(c2nccc(-c3cnn4ncccc34)n2)C1 the remaining binding was 100% (binding; 1 µM).
With COc1cnc(Nc2cccc(S(N)(=O)=O)c2)nc1N1CCN(c2ccccc2)CC1 the remaining binding was 87% (binding, competition with immobilised ligand; 1 µM).
CN(C)c1ncnc(-c2ccc3nc(Nc4cc(CN5CCN(C(=O)CC(F)(F)F)CC5)ccn4)[nH]c3c2)c1Cl has a remaining binding of 100% (cell-free assay, competition with immobilised ligand; 1 µM).
O=C(Nc1c[nH]nc1C(=O)NC1CCNCC1)c1cc(F)cc(F)c1 gave a remaining binding of 100% (binding, competition with immobilised ligand; 1 µM).
With FC(F)(F)c1ccc2c(c1)nc(-c1cccnc1)n2C1CC1 the remaining binding was 100% (cell-free assay, competition with immobilised ligand; 1 µM).
O=C(NCCCN1CCOCC1)c1ccc(Nc2nccc(-c3cc4ccccc4s3)n2)cc1 gave a remaining binding of 100% (binding, competition with immobilised ligand; 1 µM).
The remaining binding of c1cnn2ncc(-c3ccnc(N4CCC45COC5)n3)c2c1 is reported as 77% (binding; 1 µM).
CCN1CCN(Cc2ccc(C(=O)Nc3ccc(C)c(Oc4ccc5c(c4)CC(=O)N5)c3)cc2C(F)(F)F)CC1 gave a remaining binding of 88% (binding, competition with immobilised ligand; 1 µM).
F[C@@H]1CCN(c2nccc(-c3cnn4ncccc34)n2)C1 gave a remaining binding of 76% (binding; 1 µM).
C[C@H](c1cccc(C#N)c1)n1cc(Cl)cc(C(N)=O)c1=N gave a remaining binding of 100% (cell-free assay, competition with immobilised ligand; 1 µM).
C[C@H]1CCN(c2nccc(-c3cnn4ncccc34)n2)C1 has a remaining binding of 98% (binding; 1 µM).
The remaining binding of Cc1cnc(Nc2ccc(C(=O)N3CCC(N4CCCC4)CC3)cc2)nc1-c1cc2ccccc2s1 is reported as 67% (binding, competition with immobilised ligand; 1 µM).
For C[C@@H](c1ccc(-n2cnc3c(N)ncnc32)cc1)N1CCc2nn(C)c(Cc3ccccc3)c2C1=O, the remaining binding was 97% (binding, competition with immobilised ligand; 0.1 µM).
With CN(c1nccc(-c2cnn3ncccc23)n1)C1CC1 the remaining binding was 13% (binding; 1 µM).
The remaining binding of COc1ncc2cc3ccccc3nc2c1C#N is reported as 91% (cell-free assay, competition with immobilised ligand; 5 µM).
With CCCOc1ccc([C@H]2[C@H](C(=O)O)[C@@H](c3ccc4c(c3)OCO4)CN2CC(=O)Nc2c(CC)cccc2CC)cc1 the remaining binding was 90% (cell-free assay, competition with immobilised ligand; 1 µM).
CN(C)c1ncc(F)c(-c2cnn3ncccc23)n1 gave a remaining binding of 100% (binding; 1 µM).
CCc1ccccc1C(=O)Nc1n[nH]c2c(C)c(F)c(C3C(C#N)=C(C)N(C)C(C)=C3C#N)cc12 has a remaining binding of 100% (cell-free assay, competition with immobilised ligand; 1 µM).
O=C(c1ccc(Nc2nccc(-c3cc4ccccc4s3)n2)cc1)N1CCC(N2CCCC2)CC1 has a remaining binding of 40% (binding, competition with immobilised ligand; 1 µM).
COc1cnc(Nc2cccc(S(N)(=O)=O)c2)nc1N1CCN(c2ccccc2)C(=O)C1 gave a remaining binding of 100% (binding, competition with immobilised ligand; 1 µM).
